Legend:
[1] = system: Human immunodeficiency virus 1; test: Ratio of IC50 for multi drug-resistant HIV1 isolate of subtype C to IC50 for wild type HIV1 isolate ERS104pre; format: functional
Outline: (§1)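 Each assay run in duplicate; values are means (±1 SD) from two or three independent experiments. Fold change is the IC50 against each drug-resistant isolate divided by the IC50 against wild-type HIV-1 ERS104pre.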

[2] = system: Human immunodeficiency virus 1; test: Antiviral activity against wild type HIV1 isolate ERS104pre in PHA-stimulated human PBMC assessed as inhibition of p24 antigen production; format: functional, organism-based; conditions: Human immunodeficiency virus 1, isolate ERS104pre
[3] = system: Human immunodeficiency virus 1; test: Ratio of IC50 for multi drug-resistant HIV1 isolate of subtype JSL to IC50 for wild type HIV1 isolate ERS104pre; format: functional; outline: as §1
[4] = system: Human immunodeficiency virus 1; test: Ratio of IC50 for multi drug-resistant HIV1 isolate of subtype MM to IC50 for wild type HIV1 isolate ERS104pre; format: functional; outline: as §1
[5] = system: Human immunodeficiency virus 1; test: Ratio of IC50 for multi drug-resistant HIV1 isolate of subtype G to IC50 for wild type HIV1 isolate ERS104pre; format: functional; outline: as §1
[6] = system: Human immunodeficiency virus 1; test: Antiviral activity against multi drug-resistant HIV1 isolate of subtype C in PHA-stimulated human PBMC assessed as inhibition of p24 antigen production; format: functional, organism-based; conditions: Human immunodeficiency virus 1, isolate C
[7] = system: Human immunodeficiency virus 1; test: Antiviral activity against multi drug-resistant HIV1 isolate of subtype MM in PHA-stimulated human PBMC assessed as inhibition of p24 antigen production; format: functional, organism-based; conditions: Human immunodeficiency virus 1, isolate MM
[8] = system: Human immunodeficiency virus 1; test: Antiviral activity against multi drug-resistant HIV1 isolate of subtype TM in PHA-stimulated human PBMC assessed as inhibition of p24 antigen production; format: functional, organism-based; conditions: Human immunodeficiency virus 1, isolate TM
[9] = system: Human immunodeficiency virus 1; test: Ratio of IC50 for multi drug-resistant HIV1 isolate of subtype TM to IC50 for wild type HIV1 isolate ERS104pre; format: functional; outline: as §1
[10] = system: Human immunodeficiency virus 1; test: Antiviral activity against multi drug-resistant HIV1 isolate of subtype G in PHA-stimulated human PBMC assessed as inhibition of p24 antigen production; format: functional, organism-based; conditions: Human immunodeficiency virus 1, isolate G
[11] = biological target: Protease (Human immunodeficiency virus 1, UniProt Q9YQ12); test: Inhibition of HIV1 protease
[12] = system: Human immunodeficiency virus 1; test: Antiviral activity against HIV1 LAI in human MT2 cells after 7 days by MTT assay; format: functional, organism-based; conditions: Human immunodeficiency virus 1, LAI, MT2, 168 h
Outline: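 Human T-lymphoid MT-2 cells were exposed to 100 TCID50 of HIV-1LAI and cultured in the presence of each protease inhibitor. IC50 was determined by MTT assay. Values are means of at least three experiments.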

[13] = system: Human immunodeficiency virus 1; test: Antiviral activity against multi drug-resistant HIV1 isolate of subtype JSL in PHA-stimulated human PBMC assessed as inhibition of p24 antigen production; format: functional, organism-based; conditions: Human immunodeficiency virus 1, isolate JSL

Protease, sequence (Q9YQ12 whole entry): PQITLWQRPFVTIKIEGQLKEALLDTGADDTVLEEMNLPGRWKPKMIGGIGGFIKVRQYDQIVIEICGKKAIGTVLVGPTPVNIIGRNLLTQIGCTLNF

CC(C)CN(C[C@@H](O)[C@H](Cc1ccccc1)NC(=O)O[C@H]1CCOC1)S(=O)(=O)c1ccc(N)cc1
Ratio IC50 [1]: 8
IC50 [2]: 45 nM
Ratio IC50 [3]: 12
Ratio IC50 [4]: 7
Ratio IC50 [5]: 9
IC50 [6]: 346 nM
IC50 [7]: 313 nM
IC50 [8]: 406 nM
Ratio IC50 [9]: 9
IC50 [10]: 392 nM

Cc1ccccc1CNC(=O)[C@H]1N(C(=O)[C@@H](O)[C@H](Cc2ccccc2)NC(=O)O[C@H]2CO[C@H]3OCC[C@H]32)CSC1(C)C
Ratio IC50 [1]: 2
Ki [11]: 0.0052 nM
IC50 [12]: 9 nM
IC50 [2]: 31 nM
Ratio IC50 [3]: 8
Ratio IC50 [4]: 1
Ratio IC50 [5]: 1
IC50 [6]: 61 nM
IC50 [7]: 42 nM
IC50 [13]: 235 nM
IC50 [8]: 64 nM
Ratio IC50 [9]: 2
IC50 [10]: 29 nM

COc1ccc(CNC(=O)[C@H]2N(C(=O)[C@@H](O)[C@H](Cc3ccccc3)NC(=O)O[C@H]3CO[C@H]4OCC[C@H]43)CSC2(C)C)c(C)c1
Ki [11]: 2.03 nM
IC50 [12]: 51 nM

Cc1ccccc1CNC(=O)[C@H]1N(C(=O)[C@@H](O)[C@H](Cc2ccccc2)NC(=O)O[C@@H]2CCOCOC2)CSC1(C)C
Ki [11]: 0.78 nM

Cc1ccccc1CNC(=O)[C@H]1N(C[C@@H](O)[C@H](Cc2ccccc2)NC(=O)O[C@H]2CO[C@H]3OCC[C@H]32)CSC1(C)C
Ki [11]: 2.6 nM

Cc1ccccc1CNC(=O)[C@H]1N(C(=O)[C@@H](O)[C@H](Cc2ccccc2)NC(=O)O[C@@H]2C[C@@H]3CCO[C@@H]3C2)CSC1(C)C
Ki [11]: 0.29 nM
IC50 [12]: 13 nM

Cc1ccccc1CNC(=O)[C@H]1N(C(=O)[C@@H](O)[C@H](Cc2ccccc2)NC(=O)O[C@@H]2C[C@@H]3OCO[C@@H]3C2)CSC1(C)C
Ki [11]: 0.65 nM

Cc1cc(N)ccc1CNC(=O)[C@H]1N(C(=O)[C@@H](O)[C@H](Cc2ccccc2)NC(=O)O[C@H]2CO[C@H]3OCC[C@H]32)CSC1(C)C
Ki [11]: 1.01 nM
IC50 [12]: 530 nM

Cc1cc(CO)ccc1CNC(=O)[C@H]1N(C(=O)[C@@H](O)[C@H](Cc2ccccc2)NC(=O)O[C@H]2CO[C@H]3OCC[C@H]32)CSC1(C)C
Ki [11]: 0.31 nM
IC50 [12]: 230 nM

Cc1ccccc1CNC(=O)[C@H]1N(C[C@@H](O)[C@H](Cc2ccccc2)NC(=O)O[C@H]2CCOC2)CSC1(C)C
Ki [11]: 86.2 nM

Cc1ccccc1CNC(=O)[C@H]1N(C(=O)[C@@H](O)[C@H](Cc2ccccc2)NC(=O)O[C@H]2CCOC2)CSC1(C)C
Ki [11]: 0.21 nM
IC50 [12]: 20 nM

COC(=O)N[C@H](C(=O)N[C@@H](Cc1ccccc1)[C@@H](O)CN(Cc1ccc(-c2ccccn2)cc1)NC(=O)[C@@H](NC(=O)OC)C(C)(C)C)C(C)(C)C [ATAZANAVIR]
Ratio IC50 [1]: 15
IC50 [2]: 3 nM
Ratio IC50 [3]: 212
Ratio IC50 [4]: 13
Ratio IC50 [5]: 10
IC50 [6]: 45 nM
IC50 [7]: 40 nM
IC50 [13]: 635 nM
IC50 [8]: 47 nM
Ratio IC50 [9]: 16
IC50 [10]: 29 nM

Source: ChEMBL document CHEMBL1159037, “Synthesis and biological evaluation of novel allophenylnorstatine-based HIV-1 protease inhibitors incorporating high affinity P2-ligands” (Bioorg Med Chem Lett, 2010)
